Fewer inactive variants are shown than the library holds.
B1: tRNA (parent)
chain: GUUCCGUUGGCGUAAUGGUAACGCGUCUCCCUCCUAAGGAGAAGACUGCGGGUUCGAGUCCCGUACGGAACG

Variants of: B1
Test: yeast fitness relative to wild type (ratio to wild type); higher = fitter; tRNA-Arg(CCU), competitive growth, 37 C, YPD
Procedure, shortened: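 Variants of the tRNA-Arg(CCU) gene, chemically synthesised with a 3% per-site mutation rate at 69 sites, were placed at the native genomic locus in Saccharomyces cerevisiae. The pooled strains were competed in YPD at 37°C for 24 hours in six parallel replicates. Gene amplicons from the start population and from each end population were read by 100-nucleotide paired-end sequencing. Darwinian fitness relative to wild type came from changes in genotype frequencies; genotypes needed ≥ 100 starting reads, and estimates < 0.5 were set to 0.5.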

Variant	yeast fitness
U8C A42G C55A	≤ 0.5
U16A A42C U54A	≤ 0.5
U16G U53A U59A C66A	≤ 0.5
U3C A14U A65C	≤ 0.5
C5A C11G G41C C66U	≤ 0.5
C4A C22G C30U A40G A45C	≤ 0.5
C11U C30A A65C	0.685
C5A G12A C29A G68C	0.689
G17C C55U G63C G67C	≤ 0.5
C4U U7A C33G A42C	≤ 0.5
C22U G44C A70U	0.711
C27G U47G C49U C66U	0.584
U47A C55G G68A	≤ 0.5
C22U C30U A37G G68A	≤ 0.5
U28A C34A A40G C66A	≤ 0.5
G10C A14U A20U C31A C55G G56C	≤ 0.5
U2C C4A C27G C34G G51A	0.514
G9A C27G C34A C46G	≤ 0.5
C22G C49U C60A	≤ 0.5
U3C C5U A21G C34G	≤ 0.5
U2A G39A G48C	≤ 0.5
C61U A65U C66U	≤ 0.5
U7C C30U G39C U54C U64C	≤ 0.5
G10A C30G G68A	≤ 0.5

Variant	yeast fitness
G10A C30U	0.748
C5G C11G C30U C31U A57G	0.8
C4A U13G A45U U47A U59C	≤ 0.5
C29G A70C	0.76
G12A A21G C24G U28G	0.992
C24A C31G C66A	≤ 0.5
C27A C31A A37C C46G	≤ 0.5
C4G C11G A65C	0.576
A15U G56U	0.657
U28A C49A	0.644
C5U A15G G17C C66U	≤ 0.5
U3A U16G C46U U54A	≤ 0.5
U7G A20G U47A C61A	0.597
C11G C24G C29U C62G C66A	≤ 0.5
C29G C60G C61U	0.52
G6A C22U C33A C55U C61A	≤ 0.5
C4U C11A C46U	0.661
C34U A37G A45U C49A	≤ 0.5
A20U A42G	0.797
U26A	0.996
A15G A43C	0.847
G9A G48A	0.955
U47C G48C	0.797
U3A G17A C22U C66U	0.616

Variant	yeast fitness
C5U C11A U28G G44C	≤ 0.5
A14C C46U G50C C61A A70C	≤ 0.5
C29U C34G C55U C61G	0.508
A20G A40U G51C	≤ 0.5
G44C C61G	0.586
C5U A21G C24G U28G	≤ 0.5
G52A A65U	0.631
G9A G41C	0.899
C4U A15G G23C A37U A65U	0.57
C31A A65C G67U	≤ 0.5
G6A C11U C22G U47A C60U	≤ 0.5
C5A C22G C29G C31G C61A	0.529
A36U A45C	0.6
A36G C62A G63C	≤ 0.5
C5U U8C A36G C60A	≤ 0.5
U32C C34G A42C	≤ 0.5
A15C U26G U28C U32C A37G G41A C49G	≤ 0.5
C33A U35C C60A	≤ 0.5
U7G C11U G12C C33U C61G C62G	≤ 0.5
C22U C24A G56A A70U	≤ 0.5
C4G U32G A69C	≤ 0.5
A15G C29G C34G C66G	≤ 0.5
U16C U32G C49G C55A	≤ 0.5
C24G A40C U47A A69G	≤ 0.5

Variant	yeast fitness
A14U A20G A69C	≤ 0.5
A21G C49U G63C	≤ 0.5
G6A G18C A37C C60A U64A	≤ 0.5
C24G G25A C61G G67C G68A	0.676
C5A A20U C31G G58A C62U A69C	≤ 0.5
G6A G10C G63A	≤ 0.5
A15G A43G A57U	0.793
C27U C49A U64C G67A	≤ 0.5
C27G U32G A36C C46G A70U	≤ 0.5
A21U A57U G68C	≤ 0.5
C60A G68U	0.587
U13C A65U	1.02
G6A U16G A37C A57C C60A	≤ 0.5
U19A C31G	1.02
C24G A37C G67A	≤ 0.5
C31G C34U A40C A69C	≤ 0.5
C22U C24U G50C	0.618
U13C C29A A37U C49A	≤ 0.5
G6A C24A U53C A57C A65U	≤ 0.5
A42U U54G	0.605
U19C A43G	1.07
G48A C55G C62U	≤ 0.5
G6A C30U C62A	≤ 0.5
U2A A15U	0.753

Variant	yeast fitness
U2G C5A A36U	≤ 0.5
A20U C55G C62U	0.508
C27A U59A	0.876
U3C G9A	1.04
C22G C34A G41A	≤ 0.5
G6C U59C	0.656
G6A A14C A40U A43G G48A	0.607
C5A U7C G63C	≤ 0.5
C5A G48A C60A	≤ 0.5
C34U G58C G63A A70C	≤ 0.5
C5G U13A C31G G50A G67A A69G	≤ 0.5
G9C C49G	0.63
C11A G18A C27U C34G A42C	≤ 0.5
C30U U35A	0.63
C27A G48A	0.995
C31U A40U	0.975
C11U U16C U19A C29U	≤ 0.5
U3A A15U G23C C27U G52A	0.64
C11A C33G A43C G68A A70G	≤ 0.5
C5A A43C	0.987
U13C C66A	0.556
C11U A43C C62U	0.692
U8C G9U C29A C34G A36G A40C U47A U64C	≤ 0.5
C4U U28G C60A	0.503

Variant	yeast fitness
C4U G25A A70U	0.77
U8C C22A C46A A65U	≤ 0.5
U32C A57C	0.659
G6A A15G C22A G25A C33U G52C G56C	≤ 0.5
C5U U26A A65U G68U	0.548
G18U C33U C34U C66A A70C	≤ 0.5
U28A C33G	0.618
C4A G52C C62U	≤ 0.5
A37U C60G	0.516
C4A A37U	0.795
A14U C24G C31A A40G G44C	≤ 0.5
G17C A20U A42U	0.604
A14G C30U A43C G52A	≤ 0.5
U3C U28A C34U G41C G51A U53A U59C A70U	≤ 0.5
G18A C34A C46U	0.692
G9A C60U U64G	0.696
A37U A45G	0.777
U2C G10C A45C	≤ 0.5
U26C C61U U64A	0.526
A14U A36U G38A	≤ 0.5
C34G A37G A65G	0.966
C4A G23A C33G G63C A65U	≤ 0.5
G10A U16A C31A A42G A43G G68C	≤ 0.5
C11U A36C C61U	≤ 0.5

Variant	yeast fitness
C29A A42G G63A	≤ 0.5
G9A C11U A14G C29A	≤ 0.5
C4U C11G C30G U47C	≤ 0.5
G17A C31U U35C A57G C62U	≤ 0.5
G6C U8C C22U	0.526
U8C G12A G51A C66A	≤ 0.5
A20G C30U	0.871
C34G A45C A57C A65G	≤ 0.5
G9C C29U C34G G48C C62U	0.782
A21C C31U G38A G39C C49G	≤ 0.5
C31A G50A	0.791
A57C A65U C66G	≤ 0.5
C31G G56C	0.632
U7A G17C A37G C49A	≤ 0.5
G9C A43C C55G	≤ 0.5
G50A U59G	0.846
C31U C46A A69C	0.757
U2G A15C G50A	≤ 0.5
C4G C11G C29A A40G	≤ 0.5
C24G A42G	0.587
C34A U35C	0.519
C34G G48A	0.662
U7C U16A C24G G41C	≤ 0.5

— the RNAGym collection of RNA variant scans (doi:10.1126/science.aae0568)
